In the library only some 3.5% were active in any assay of this set; here they are far more common.
MrgX1 PAM: allosterically activates human MrgX1 receptor signaling; hit rate 0.63% among 310,000; B-score at 10 µM; MrgX1-HEK293, Fluo-4 calcium flux, FDSS; hits give high values; Q96LB2;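 active = plate-corrected calcium response at least 3 library SD above typical, normal starting fluorescence, not activating the receptor alone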;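 also: compound read alongside a low EC10 to EC30 dose of BAM8-22 agonist; peak minus trough fluorescence over baseline measured at the second addition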
Target sequence (Q96LB2 whole entry, looked up): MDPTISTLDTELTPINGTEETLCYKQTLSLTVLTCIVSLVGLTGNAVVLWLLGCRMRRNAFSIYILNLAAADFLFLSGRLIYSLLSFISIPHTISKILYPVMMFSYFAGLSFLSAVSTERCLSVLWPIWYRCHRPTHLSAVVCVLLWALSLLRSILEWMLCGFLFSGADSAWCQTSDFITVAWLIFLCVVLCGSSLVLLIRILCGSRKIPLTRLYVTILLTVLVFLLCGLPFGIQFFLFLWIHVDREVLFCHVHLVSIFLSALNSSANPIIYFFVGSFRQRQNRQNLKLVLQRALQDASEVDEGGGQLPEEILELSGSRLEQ
RGS4 block: human RGS4 inhibition. P49798. HEK293 M3R/RGS4 inducible, Fluo-4 calcium flux; hits give high values; triggered by carbachol at its EC20. B-score at 10 µM. hit rate 0.45% among 310,000. AID 463165;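 active = B-score, a plate-corrected calcium signal, over three deviations above library mean, with baseline fluorescence within five deviations of library mean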;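 also: RGS4 expression induced by doxycycline in cells with stable M3 receptor; B-score is computed from the integrated fluorescence ratio over baseline after carbachol; higher B-score means a larger calcium signal and so more RGS4 inhibition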
Target sequence (P49798 whole entry, looked up): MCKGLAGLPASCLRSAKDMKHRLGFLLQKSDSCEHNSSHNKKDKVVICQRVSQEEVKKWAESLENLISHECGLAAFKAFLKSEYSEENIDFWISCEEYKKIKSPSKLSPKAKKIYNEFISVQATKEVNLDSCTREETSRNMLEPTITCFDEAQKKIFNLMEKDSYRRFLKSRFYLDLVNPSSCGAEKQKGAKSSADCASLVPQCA
MrgX1 agonist: activates human MrgX1 receptor signaling; Q96LB2; MrgX1-HEK293 cells, Fluo-4 calcium fluorescence, agonist mode; hits give high values; B-score at 10 µM; hit rate 0.44% among 310,000; AID 588627;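 active = calcium response B-score plate-corrected fluorescence ratio at least 3 library SD, with starting fluorescence B-score inside 5 SD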
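System: HEK293 cells stably expressing human MrgX1 receptor; Dosing: test compound in the initial addition of three; Schedule: overnight plating, then 30 min 37 °C plus 30 min room-temperature dye loading; Detection: kinetic calcium dye fluorescence, Fluo-4 NW; Controls: per-plate positive and negative controls for Z′ factor.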
RGS4 pot: potentiators or activators of RGS4. HEK293 M3R/inducible RGS4, carbachol calcium flux Fluo4; hits give low values. B-score at 10 µM. hit rate 0.92% among 310,000. AID 463111;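 active = B-score of the integrated calcium signal more than 4 SD below the library mean, with starting fluorescence not abnormally high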;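 also: negative B-score means reduced calcium response which marks RGS4 activation or potentiation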
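Material: M3R-expressing HEK293 line, RGS4 induced by doxycycline | Schedule: Overnight RGS4 induction, 30 min dye load 37 °C, 20 min compound RT | Measured by: Fluo4 fluorescence kinetic imaging of calcium | Read-out: Integrated calcium ratio converted to B score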
MrgX1 antagonist: blocks BAM8-22 activation of human MrgX1 receptor. Q96LB2. MRGX1-HEK293 calcium flux, Fluo-4, BAM8-22 antagonism; hits give low values. B-score at 10 µM. hit rate 1.3% among 310,000;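 active = calcium-response B-score plate-corrected more than 3 library SD below zero, starting fluorescence within 5 deviations, no agonist response on first addition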;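 also: peak minus trough fluorescence over baseline after final BAM8-22 challenge near maximal dose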
The depositor's hits bear a star; i = inactive; x = not tested or not shown.

SMILES	MrgX1 PAM	RGS4 block	MrgX1 agonist	RGS4 pot	MrgX1 antagonist
COc1ccc(NC(=O)c2cncc(Br)c2)cc1S(=O)(=O)N1CCCCC1	i	i	i	i	i
O=C(Nc1ccccc1C(=O)O)c1ccc(NC(=O)c2ccc(Br)o2)cc1	i	i	i	i	i
CCCSc1nnc(NC(=O)c2sc3nc(-c4cccs4)ccc3c2N)s1	i	i	38*	i	i
COc1ccccc1-c1coc2cc(O)cc(O)c2c1=O	i	i	34*	i	i
Fc1cccc(Cc2noc(CN3CCCN(C4Cc5ccccc5C4)CC3)n2)c1	i	i	i	-7.5*	i
COc1ccccc1Nc1nc(N)nc(CSC(=S)N2CCCCC2)n1	i	i	i	i	i
CCOc1cc(/C=C2\SC(=S)N(NS(=O)(=O)c3ccc(C)cc3)C2=O)ccc1O	i	i	52*	i	i
Cc1ccc(S(=O)(=O)N(C)c2ccc(OCC(=O)NCC3(N(C)C)CCCCC3)cc2)cc1	i	i	i	i	i
Cc1ccc(-c2cc(C(F)F)n3ncc(C(=O)N4CCc5ccccc54)c3n2)cc1	i	i	i	i	i
COCCNC(=O)c1cccc(OC2CCN(C(C)COc3ccccc3)CC2)c1 (stereo unspecified)	i	i	32*	i	i
CC(=O)Nc1ccc(OCC(O)Cn2nc(C)c(C)c2C)cc1 (stereo unspecified)	i	i	i	i	i
COCCSc1ccccc1C(=O)Nc1cc([N+](=O)[O-])ccc1OC	i	i	i	i	i
COc1ccc(NC(=S)NC(=O)C2CCCCC2)cc1	i	i	i	i	i
O=C1C(Cl)=C(Nc2ccc3cn[nH]c3c2)C(=O)c2ccccc21	i	i	i	i	-9.6*
O=C(CSCc1c(Cl)cccc1Cl)Nc1ccc2c(c1)OCO2	i	i	i	-7.5*	i
N#C/C(=C/c1ccc(-c2cc(C(=O)O)cc(C(=O)O)c2)o1)c1nc2ccccc2s1	i	i	27*	i	i
C=CCOc1ccc(C2OC34CCCCC3C(C#N)(C#N)C2(C#N)C(=N)O4)cc1 (stereo unspecified)	i	i	27*	i	i
C/C(=N\NC(=O)c1cccc(Cl)c1)C1C(=O)c2ccccc2C1=O	18*	i	i	i	i
C/C(=N\NC(=O)c1ccco1)c1cc(Cl)sc1Cl	i	i	i	i	i
Cc1ccc(N2C3=C(C(=O)CC(C)(C)C3)C(c3cn(C)nc3C)C3=C2CC(C)(C)CC3=O)cc1	i	i	i	i	-6.6*
CCOC(=O)C1=C(C)N=c2s/c(=C/c3ccc(OCC(=O)O)cc3)c(=O)n2C1c1ccc(OC)cc1OC (stereo unspecified)	i	i	i	i	i
O=C(NCCc1ccc(F)cc1)c1cc(-c2ccncc2)nc2ccccc12	x	i	x	i	x
Cc1ccc(C(=O)N/C(=C\c2ccc(-c3ccc([N+](=O)[O-])cc3)o2)C(=O)NC2CCS(=O)(=O)C2)cc1 (stereo unspecified)	i	i	i	i	-4.9*
CCN(CC)C(=O)c1c2c(nc3ccccc13)-c1ccccc1CC2	i	i	i	-7*	i
CCOC(=O)c1c(N2C(=O)Nc3ccccc3N2O)sc2c1CCCC2	i	i	37*	i	i
SMILES	MrgX1 PAM	RGS4 block	MrgX1 agonist	RGS4 pot	MrgX1 antagonist
CC(=O)Nc1ccccc1NC(=O)c1ccccc1-c1ccccc1	i	i	i	i	i
CN(C)S(=O)(=O)c1cccc(NC(=O)c2ccc(S(=O)(=O)N3CCCCC3)cc2)c1	i	i	i	i	i
C#CCN(C)CC/C=C1\c2ccccc2CSc2ccccc21	i	i	i	-8.7*	i
O=C(N/C(=C\c1cccnc1)C(=O)N1CCOCC1)c1ccco1	i	i	i	i	-5*
Cc1ccc(N(C(=O)c2csnn2)C(C(=O)NCc2ccccc2)c2cccnc2)cc1 (stereo unspecified)	i	i	i	i	i
COc1ccc(Nc2nnc(SC(C(=O)Nc3ccc(OC)c(Cl)c3)c3ccccc3)s2)cc1 (stereo unspecified)	16*	i	i	i	i
Cc1ccc(C(=O)COC(=O)C2CC3CCCC(C2)C3=O)cc1[N+](=O)[O-] (stereo unspecified)	i	i	i	i	-5.6*
O=Nc1ccc(NOC(=O)c2ccccc2)cc1	i	i	i	i	i
CCCCn1c(N)c(N(CCC(C)C)C(=O)CC2CCCCC2)c(=O)[nH]c1=O	i	i	i	i	i
Cc1c(N2C(=O)/C(=C\c3ccc(N(C)C)cc3)N(C)C2=S)c(=O)n(-c2ccccc2)n1C	i	x	i	x	-4.5*
Cc1ccc(C2C3CN(C(C)C)CC=C3C(C#N)=C(N)C2(C#N)C#N)cc1 (stereo unspecified)	i	i	i	-7.1*	i
O=[n+]1cc(-c2ccc(Cl)cc2)n([O-])c2c1CCC2	i	i	i	i	i
CCC(C)Nc1nc(N)c([N+](=O)[O-])c(NCCO)n1 (stereo unspecified)	17*	i	i	i	i
Cc1ccc(NC(=O)[C@@H]2CCC(=O)N2C2OC(=O)c3ccccc32)cc1Cl (stereo partly specified)	i	i	i	i	i
COCCCNc1nc2ccccc2nc1NS(=O)(=O)c1cc(Cl)ccc1Cl	i	i	i	i	i
CN(CC(=O)Nc1ccccc1Br)C(=O)CNC(=O)c1ccc(Oc2ccccc2)cc1	i	i	i	i	i
CCCOc1ccc(NC(=O)CC2C(=O)N(c3ccc(OCC)cc3)C(=S)N2C2CC2)cc1 (stereo unspecified)	i	i	i	i	i
CCN(Cc1ccccc1)C(=O)c1cc(-c2ccc(OC)c(OC)c2)nc2ccccc12	i	i	i	-9.2*	i
CN(C)/C=C1/C(=O)N(c2ccc([N+](=O)[O-])cc2)N=C1c1ccccc1	i	i	35*	i	i
CCOC(=O)c1c(CSc2ccccc2)n(C)c2ccc(O)c(CN3CCOCC3)c12	i	i	i	i	i
N#CC(=C=[N-])C1=C(C#N)C(c2ccccc2F)C([n+]2ccccc2)C(O)(C2CC2)N1 (stereo unspecified)	i	i	48*	i	i
CCNC(=S)N/N=C/c1sccc1C	i	i	i	i	i
COc1ccc(-c2csc(NC(=O)CSCC(=O)Nc3cc(C)on3)n2)cc1OC	i	i	29*	i	i
Cc1ccc(C(=O)c2c3ccc([N+](=O)[O-])cc3[n+]([O-])n2CCCN)cc1	i	i	i	i	i

Compound activity deposited in PubChem by Johns Hopkins Ion Channel Center.
